Measured values reported in ChEMBL document CHEMBL5058577, “EUbOPEN Chemogenomics Library 2 (Multiplex)” (2022).

System: HEK-293T
Assay: Multiplex assay against HEK293T
Assay type: toxicity, cell-based
Conditions: human
Procedure, shortened: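 Cells stained live at seeding with Hoechst33342, BioTracker Green Microtubule Cytoskeleton Dye, MitoTracker Red and Annexin V Alexa Fluor 680 were imaged on a CQ1 microscope at 37°C and 5% CO2 after compound addition. Their classification by CellPathfinder machine-learning gating ran from Hoechst high-intensity objects versus normal cells, to healthy, pyknosed or fragmented nuclei among normal cells, to mitotic or apoptotic among pyknosed cells. Tubulin, mitochondrial-mass and membrane-permeability phenotypes are per cents of healthy-nucleus cells.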

[1] = 12 h, 1 µM, compound concentration 1 uM, replicate 1
[2] = 12 h, 1 µM, compound concentration 1 uM, replicate 2
[3] = 12 h, 10 µM, compound concentration 10 uM, replicate 1
[4] = 12 h, 10 µM, compound concentration 10 uM, replicate 2
[5] = 24 h, 1 µM, compound concentration 1 uM, replicate 1
[6] = 24 h, 1 µM, compound concentration 1 uM, replicate 2
[7] = 24 h, 10 µM, compound concentration 10 uM, replicate 1
[8] = 24 h, 10 µM, compound concentration 10 uM, replicate 2
[9] = 48 h, 1 µM, compound concentration 1 uM, replicate 1
[10] = 48 h, 1 µM, compound concentration 1 uM, replicate 2
[11] = 48 h, 10 µM, compound concentration 10 uM, replicate 1
[12] = 48 h, 10 µM, compound concentration 10 uM, replicate 2

Structure (SMILES): CCCCC[C@H](O)/C=C/[C@H]1[C@H](O)CC(=O)[C@@H]1CCCCCCC(=O)O [ALPROSTADIL]
- Population Apoptotic (%) [1]: 35%
- Population Fragmented Nuclei (%) [1]: 7%
- Population Healthy Nuclei (%) [1]: 79%
- Population Hoechst High Intensity Objects (%) [1]: 7%
- Population Membrane Permeable-Phenotype (%) [1]: 0%
- Population Mitochondria Different-Phenotype (%) [1]: 42%
- Population Mitotic Cells (%) [1]: 64%
- Population Normal (%) [1]: 92%
- Population Pyknosed Nuclei (%) [1]: 13%
- Population Tubulin-Different-Phenotype (%) [1]: 28%
- Total Cell Count [1]: 471
- Population Apoptotic (%) [2]: 50%
- Population Fragmented Nuclei (%) [2]: 6%
- Population Healthy Nuclei (%) [2]: 80%
- Population Hoechst High Intensity Objects (%) [2]: 6%
- Population Mitochondria Different-Phenotype (%) [2]: 55%
- Population Mitotic Cells (%) [2]: 49%
- Population Normal (%) [2]: 93%
- Population Tubulin-Different-Phenotype (%) [2]: 18%
- Total Cell Count [2]: 392
- Population Apoptotic (%) [3]: 33%
- Population Fragmented Nuclei (%) [3]: 7%
- Population Healthy Nuclei (%) [3]: 78%
- Population Hoechst High Intensity Objects (%) [3]: 6%
- Population Membrane Permeable-Phenotype (%) [3]: 1%
- Population Mitochondria Different-Phenotype (%) [3]: 48%
- Population Mitotic Cells (%) [3]: 66%
- Population Normal (%) [3]: 93%
- Population Pyknosed Nuclei (%) [3]: 14%
- Population Tubulin-Different-Phenotype (%) [3]: 33%
- Total Cell Count [3]: 318
- Population Healthy Nuclei (%) [4]: 75%
- Population Hoechst High Intensity Objects (%) [4]: 9%
- Population Membrane Permeable-Phenotype (%) [4]: 0%
- Population Mitochondria Different-Phenotype (%) [4]: 64%
- Population Normal (%) [4]: 90%
- Population Pyknosed Nuclei (%) [4]: 17%
- Population Tubulin-Different-Phenotype (%) [4]: 30%
- Total Cell Count [4]: 309
- Population Apoptotic (%) [5]: 35%
- Population Fragmented Nuclei (%) [5]: 9%
- Population Healthy Nuclei (%) [5]: 79%
- Population Hoechst High Intensity Objects (%) [5]: 3%
- Population Membrane Permeable-Phenotype (%) [5]: 1%
- Population Mitochondria Different-Phenotype (%) [5]: 22%
- Population Mitotic Cells (%) [5]: 64%
- Population Normal (%) [5]: 96%
- Population Pyknosed Nuclei (%) [5]: 10%
- Population Tubulin-Different-Phenotype (%) [5]: 15%
- Total Cell Count [5]: 605
- Population Apoptotic (%) [6]: 34%
- Population Fragmented Nuclei (%) [6]: 6%
- Population Healthy Nuclei (%) [6]: 85%
- Population Hoechst High Intensity Objects (%) [6]: 4%
- Population Membrane Permeable-Phenotype (%) [6]: 0%
- Population Mitochondria Different-Phenotype (%) [6]: 35%
- Population Mitotic Cells (%) [6]: 65%
- Population Normal (%) [6]: 95%
- Population Pyknosed Nuclei (%) [6]: 8%
- Population Tubulin-Different-Phenotype (%) [6]: 14%
- Total Cell Count [6]: 526
- Population Apoptotic (%) [7]: 32%
- Population Fragmented Nuclei (%) [7]: 11%
- Population Healthy Nuclei (%) [7]: 76%
- Population Hoechst High Intensity Objects (%) [7]: 2%
- Population Membrane Permeable-Phenotype (%) [7]: 0%
- Population Mitochondria Different-Phenotype (%) [7]: 26%
- Population Mitotic Cells (%) [7]: 67%
- Population Normal (%) [7]: 97%
- Population Pyknosed Nuclei (%) [7]: 12%
- Population Tubulin-Different-Phenotype (%) [7]: 23%
- Total Cell Count [7]: 439
- Population Apoptotic (%) [8]: 36%
- Population Fragmented Nuclei (%) [8]: 7%
- Population Healthy Nuclei (%) [8]: 79%
- Population Hoechst High Intensity Objects (%) [8]: 8%
- Population Mitochondria Different-Phenotype (%) [8]: 50%
- Population Mitotic Cells (%) [8]: 63%
- Population Normal (%) [8]: 91%
- Population Tubulin-Different-Phenotype (%) [8]: 22%
- Total Cell Count [8]: 345
- Population Apoptotic (%) [9]: 32%
- Population Fragmented Nuclei (%) [9]: 13%
- Population Healthy Nuclei (%) [9]: 79%
- Population Hoechst High Intensity Objects (%) [9]: 2%
- Population Membrane Permeable-Phenotype (%) [9]: 2%
- Population Mitochondria Different-Phenotype (%) [9]: 12%
- Population Mitotic Cells (%) [9]: 67%
- Population Normal (%) [9]: 97%
- Population Pyknosed Nuclei (%) [9]: 7%
- Population Tubulin-Different-Phenotype (%) [9]: 11%
- Total Cell Count [9]: 1005
- Population Apoptotic (%) [10]: 13%
- Population Fragmented Nuclei (%) [10]: 16%
- Population Healthy Nuclei (%) [10]: 77%
- Population Hoechst High Intensity Objects (%) [10]: 3%
- Population Membrane Permeable-Phenotype (%) [10]: 0%
- Population Mitochondria Different-Phenotype (%) [10]: 21%
- Population Mitotic Cells (%) [10]: 86%
- Population Normal (%) [10]: 96%
- Population Pyknosed Nuclei (%) [10]: 6%
- Population Tubulin-Different-Phenotype (%) [10]: 12%
- Total Cell Count [10]: 714
- Population Apoptotic (%) [11]: 25%
- Population Fragmented Nuclei (%) [11]: 15%
- Population Healthy Nuclei (%) [11]: 76%
- Population Hoechst High Intensity Objects (%) [11]: 2%
- Population Membrane Permeable-Phenotype (%) [11]: 1%
- Population Mitochondria Different-Phenotype (%) [11]: 17%
- Population Mitotic Cells (%) [11]: 75%
- Population Normal (%) [11]: 97%
- Population Pyknosed Nuclei (%) [11]: 7%
- Population Tubulin-Different-Phenotype (%) [11]: 15%
- Total Cell Count [11]: 685
- Population Apoptotic (%) [12]: 20%
- Population Fragmented Nuclei (%) [12]: 14%
- Population Healthy Nuclei (%) [12]: 79%
- Population Membrane Permeable-Phenotype (%) [12]: 0%
- Population Mitochondria Different-Phenotype (%) [12]: 30%
- Population Mitotic Cells (%) [12]: 80%
- Population Pyknosed Nuclei (%) [12]: 6%
- Population Tubulin-Different-Phenotype (%) [12]: 14%
- Total Cell Count [12]: 537
